Measurements as given in ChEMBL document CHEMBL2331391, “Peroxisome proliferator-activated receptor-γ mediates the anti-inflammatory effect of 3-hydroxy-4-pyridinecarboxylic acid derivatives: synthesis and biological evaluation” (Eur J Med Chem, 2013).
Calls of active or inactive are those of the source. The rule behind the calls is not given here.

Assays:
[1] = target: T1, Peroxisome proliferator-activated receptor gamma (Mus musculus) (UniProt P37238); assay: Induction of PPAR-gamma promoter activity in LPS-stimulated mouse CMT93 cells at 10 uM preincubated for 30 mins before LPS-challenge measured after 6 hrs post challenge by luciferase reporter gene assay; assay type: cell-based
T1 sequence (whole entry): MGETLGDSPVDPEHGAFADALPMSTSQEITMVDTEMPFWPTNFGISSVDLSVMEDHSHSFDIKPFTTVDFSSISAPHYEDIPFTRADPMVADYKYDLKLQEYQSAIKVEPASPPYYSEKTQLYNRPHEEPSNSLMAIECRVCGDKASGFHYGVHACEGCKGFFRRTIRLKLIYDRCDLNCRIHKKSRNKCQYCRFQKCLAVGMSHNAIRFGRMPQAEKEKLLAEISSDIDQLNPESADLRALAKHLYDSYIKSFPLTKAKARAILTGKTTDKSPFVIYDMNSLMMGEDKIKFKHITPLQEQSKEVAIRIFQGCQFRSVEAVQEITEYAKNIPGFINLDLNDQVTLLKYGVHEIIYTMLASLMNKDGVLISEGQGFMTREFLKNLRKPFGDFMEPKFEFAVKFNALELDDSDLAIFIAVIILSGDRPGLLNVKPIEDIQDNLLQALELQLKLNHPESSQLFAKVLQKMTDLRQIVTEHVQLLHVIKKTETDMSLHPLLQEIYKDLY
Method in brief: (§1)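 CMT-93 cells (1×10⁵/well) were transfected with an NF-κB or PPRE luciferase reporter plus CMV-β-Gal. At 24 h they were treated with compound for 30 min, then with 100 ng/mL LPS for 6 h. Cells were lysed in Tris/EDTA/DTT/Triton buffer and supernatant luciferase was read by luminometer. Results are fold over untreated cells.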

Macrophage [2] = assay: Increase in PPAR-gamma mRNA transcript level in human macrophages at 10 uM by quantitative PCR analysis; assay type: functional, cell-based
Macrophage [3] = assay: Antiinflammatory activity in human macrophages assessed as inhibition of LPS-induced IL-8 release at 10 uM preincubated for 30 mins before LPS-challenge measured after 24 hrs post challenge by ELISA; assay type: functional, cell-based
Method in brief: (§2)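 Human blood PBMC-derived macrophages were used after 10 days of culture. Purity >95% (esterase, CD14, morphology). Cells were pretreated 30 min at 37 °C with compound, then given 100 ng/mL LPS (S. enteritidis) for 24 h. TNFα, IL-1β and IL-8 in conditioned medium were measured by ELISA. Working solutions were endotoxin-tested by LAL (<3 pg/mL).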

Macrophage [4] = assay: Antiinflammatory activity in human macrophages assessed as inhibition of LPS-induced IL-1beta release at 10 uM preincubated for 30 mins before LPS-challenge measured after 24 hrs post challenge by ELISA; assay type: functional, cell-based; method in brief: as §2
Macrophage [5] = assay: Antiinflammatory activity in human macrophages assessed as inhibition of LPS-induced TNFalpha release at 10 uM preincubated for 30 mins before LPS-challenge measured after 24 hrs post challenge by ELISA; assay type: functional, cell-based; method in brief: as §2
[6] = Cytotoxicity against human macrophages at 10 '4 uM after 72 hrs by MTT assay; assay type: cell-based; settings: macrophage
[7] = Cytotoxicity against human macrophages at 10 '5 uM after 72 hrs by MTT assay; assay type: cell-based; settings: macrophage
[8] = Cytotoxicity against human macrophages up to 100 uM after 72 hrs by MTT assay; assay type: cell-based; settings: macrophage
Macrophage [9] = assay: Antiinflammatory activity in human macrophages assessed as inhibition of LPS-induced IL8 mRNA transcript accumulation at 10 uM preincubated for 30 mins before LPS-challenge measured after 24 hrs post challenge by quantitative PCR analysis; assay type: functional, cell-based
Method in brief: (§3)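 Monocyte-derived human macrophages were pretreated with 10 µM compound, then stimulated with LPS for 24 h. RNA was extracted and TNFα and IL8 transcripts were quantified by real-time RT-PCR with UPL probes. GAPDH served as reference gene.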

Macrophage [10] = assay: Antiinflammatory activity in human macrophages assessed as inhibition of LPS-induced TNFalpha mRNA transcript accumulation at 10 uM preincubated for 30 mins before LPS-challenge measured after 24 hrs post challenge by quantitative PCR analysis; assay type: functional, cell-based; method in brief: as §3
[11] = Antiinflammatory activity in human macrophages assessed as inhibition of LPS-induced IL8 release at 10 '-3 uM preincubated for 30 mins before LPS-challenge measured after 24 hrs post challenge by ELISA (reference value: 7.86 +/-0.17 ng/ml); assay type: functional, Macrophage; method in brief: as §2
[12] = Antiinflammatory activity in human macrophages assessed as inhibition of LPS-induced IL8 release at 10 '-2 uM preincubated for 30 mins before LPS-challenge measured after 24 hrs post challenge by ELISA (reference value: 7.86 +/-0.17 ng/ml); assay type: functional, Macrophage; method in brief: as §2
[13] = Antiinflammatory activity in human macrophages assessed as inhibition of LPS-induced IL8 release at 1 uM preincubated for 30 mins before LPS-challenge measured after 24 hrs post challenge by ELISA (reference value: 7.86 +/-0.17 ng/ml); assay type: functional, Macrophage; method in brief: as §2
[14] = Antiinflammatory activity in human macrophages assessed as inhibition of LPS-induced IL8 release at 5 uM preincubated for 30 mins before LPS-challenge measured after 24 hrs post challenge by ELISA (reference value: 7.86 +/-0.17 ng/ml); assay type: functional, Macrophage; method in brief: as §2
[15] = Antiinflammatory activity in human macrophages assessed as inhibition of LPS-induced IL8 release at 10 uM preincubated for 30 mins before LPS-challenge measured after 24 hrs post challenge by ELISA (reference value: 7.86 +/-0.17 ng/ml); assay type: functional, Macrophage; method in brief: as §2
[16] = Antiinflammatory activity in human macrophages assessed as inhibition of LPS-induced IL8 release at 100 uM preincubated for 30 mins before LPS-challenge measured after 24 hrs post challenge by ELISA (reference value: 7.86 +/-0.17 ng/ml); assay type: functional, Macrophage; method in brief: as §2
[17] = Antiinflammatory activity in human macrophages assessed as inhibition of LPS-induced TNFalpha release at 10 '-3 uM preincubated for 30 mins before LPS-challenge measured after 24 hrs post challenge by ELISA (reference value: 1682 +/-190 ng/ml); assay type: functional, Macrophage; method in brief: as §2
[18] = Antiinflammatory activity in human macrophages assessed as inhibition of LPS-induced TNFalpha release at 10 '-2 uM preincubated for 30 mins before LPS-challenge measured after 24 hrs post challenge by ELISA (reference value: 1682 +/-190 ng/ml); assay type: functional, Macrophage; method in brief: as §2
[19] = Antiinflammatory activity in human macrophages assessed as inhibition of LPS-induced TNFalpha release at 1 uM preincubated for 30 mins before LPS-challenge measured after 24 hrs post challenge by ELISA (reference value: 1682 +/-190 ng/ml); assay type: functional, Macrophage; method in brief: as §2
[20] = Antiinflammatory activity in human macrophages assessed as inhibition of LPS-induced TNFalpha release at 5 uM preincubated for 30 mins before LPS-challenge measured after 24 hrs post challenge by ELISA (reference value: 1682 +/-190 ng/ml); assay type: functional, Macrophage; method in brief: as §2
[21] = Antiinflammatory activity in human macrophages assessed as inhibition of LPS-induced TNFalpha release at 10 uM preincubated for 30 mins before LPS-challenge measured after 24 hrs post challenge by ELISA (reference value: 1682 +/-190 ng/ml); assay type: functional, Macrophage; method in brief: as §2
[22] = Antiinflammatory activity in human macrophages assessed as inhibition of LPS-induced TNFalpha release at 100 uM preincubated for 30 mins before LPS-challenge measured after 24 hrs post challenge by ELISA (reference value: 1682 +/-190 ng/ml); assay type: functional, Macrophage; method in brief: as §2
[23] = target: Transcription factor p65 (Mus musculus) (UniProt Q04207); assay: Inhibition of LPS-induced p65 NF-kappaB phosphorylation in mouse CMT93 cells at 10 uM preincubated for 30 mins before LPS-challenge measured after 6 hrs post challenge by Western blot analysis; assay type: cell-based
Method in brief: (§4)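 CMT-93 cells were pretreated with 10 µM compound and stimulated with LPS for 6 h. Lysates were run on 10% SDS-PAGE and transferred to PVDF. Blots were probed overnight at 4 °C for phospho-p65, IκBα or COX-2 (1:1000), with HRP detection.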

Mus musculus [24] = assay: Antiinflammatory activity in DSS-induced C57Bl/6 mouse colitis model assessed as inhibition IL-1beta level in colonic homogenate at 400 mg/kg/day administered intragastrically for 7 days; assay type: functional, organism-based
Method in brief: (§5)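 Male C57Bl/6J mice, 8–10 per group, dosed intragastrically daily for 7 days at 400 mg/kg/day (vehicle 100 µL). From day 2, drinking water carried 3.5% w/vol DSS. Killed 5 days after colitis induction. Full-thickness proximal colon homogenised for MPO activity and IL-1β protein.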

Mus musculus [25] = assay: Antiinflammatory activity in DSS-induced C57Bl/6 mouse colitis model assessed as inhibition MPO activity in colonic homogenate at 400 mg/kg/day administered intragastrically for 7 days; assay type: functional; settings: C57Bl/6, po, 168 h, route intragastric; method in brief: as §5
CMT93 [26] = assay: Increase in ROS production in LPS-stimulated mouse CMT93 cells at 10 uM preincubated for 30 mins before LPS-challenge measured after 24 hrs post challenge by DCFDA fluorescence assay in presence of PPAR-gamma antagonist PD68235; assay type: functional, cell-based
CMT93 [27] = assay: Increase in ROS production in LPS-stimulated mouse CMT93 cells at 10 uM preincubated for 30 mins before LPS-challenge measured after 24 hrs post challenge by DCFDA fluorescence assay in presence of alpha-tocopherol; assay type: functional, cell-based
CMT93 [28] = assay: Increase in ROS production in mouse CMT93 cells at 10 uM measured after 30 mins by DCFDA fluorescence assay (reference value: 2.64 %); assay type: functional, cell-based
CMT93 [29] = assay: Increase in ROS production in LPS-stimulated mouse CMT93 cells at 10 uM preincubated for 30 mins before LPS-challenge measured after 30 mins post challenge by DCFDA fluorescence assay (reference value: 2.64 %); assay type: functional, cell-based
[30] = target: T1, Peroxisome proliferator-activated receptor gamma (Mus musculus); assay: Induction of PPAR-gamma promoter activity in mouse CMT93 cells at 10 uM by luciferase reporter gene assay; assay type: cell-based; method in brief: as §1
Macrophage [31] = assay: Antiinflammatory activity in human macrophages assessed as inhibition of LPS-induced increase in IL8 level at 10 uM preincubated for 30 mins before LPS-challenge measured after 24 hrs post challenge by ELISA in presence of PPAR-gamma antagonist PD68235; assay type: functional, cell-based
Method in brief: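 Human macrophages were pre-exposed to 20 µM PPARγ antagonist PD68235 alongside 10 µM compound, then challenged with 100 ng/mL LPS. After 24 h, IL8 protein in conditioned medium was measured by ELISA.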

Macrophage [32] = assay: Antiinflammatory activity in human macrophages assessed as inhibition of LPS-induced increase in TNFalpha mRNA transcript at 10 uM preincubated for 30 mins before LPS-challenge measured after 24 hrs post challenge by quantitative PCR analysis in presence of PPAR-gamma antagonist PD68235; assay type: functional, cell-based
[33] = target: Transcription factor p65 (Mus musculus) (UniProt Q04207); assay: Inhibition of LPS-induced p65 NF-kappaB activation in mouse CMT93 cells assessed as inhibition of in COX-2 expression at 10 uM preincubated for 30 mins before LPS-challenge measured after 6 hrs post challenge by Western blot analysis; assay type: cell-based; method in brief: as §4
[34] = target: Transcription factor p65 (Mus musculus) (UniProt Q04207); assay: Inhibition of LPS-induced p65 NF-kappaB promoter activation in mouse CMT93 cells at 10 uM preincubated for 30 mins before LPS-challenge measured after 6 hrs post challenge by luciferase reporter gene assay; assay type: cell-based; method in brief: as §1
[35] = target: Transcription factor p65 (Mus musculus) (UniProt Q04207); assay: Inhibition of LPS-induced p65 NF-kappaB activation in mouse CMT93 cells assessed as inhibition of in IkBalpha degradation at 10 uM preincubated for 30 mins before LPS-challenge measured after 6 hrs post challenge by Western blot analysis; assay type: cell-based; method in brief: as §4

Sequence of Transcription factor p65 (Mus musculus) (Q04207 whole entry): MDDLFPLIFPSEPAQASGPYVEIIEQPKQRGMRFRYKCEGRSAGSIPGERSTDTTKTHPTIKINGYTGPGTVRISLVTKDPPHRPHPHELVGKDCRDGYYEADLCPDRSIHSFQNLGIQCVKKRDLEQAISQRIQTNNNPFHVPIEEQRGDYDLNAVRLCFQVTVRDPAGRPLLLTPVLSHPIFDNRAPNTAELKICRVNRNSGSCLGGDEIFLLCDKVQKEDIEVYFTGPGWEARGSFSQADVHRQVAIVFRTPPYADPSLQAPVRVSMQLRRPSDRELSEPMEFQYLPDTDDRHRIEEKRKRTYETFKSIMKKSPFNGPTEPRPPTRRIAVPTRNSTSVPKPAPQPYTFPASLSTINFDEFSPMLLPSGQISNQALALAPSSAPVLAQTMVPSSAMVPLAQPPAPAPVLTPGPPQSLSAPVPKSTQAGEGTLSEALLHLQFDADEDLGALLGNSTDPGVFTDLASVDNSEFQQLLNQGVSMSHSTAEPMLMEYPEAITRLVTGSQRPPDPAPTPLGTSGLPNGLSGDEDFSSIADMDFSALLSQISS

CN(CCOc1ccc(CC2SC(=O)NC2=O)cc1)c1ccccn1 (stereo not given)
Activity [1]: Active
Activity (Macrophage [2]): Active

O=C(O)c1ccccc1O
inhibition (Macrophage [3]): Active
inhibition (Macrophage [4]): Active
inhibition (Macrophage [5]): Active

CCc1nccc(C(=O)O)c1O
inhibition (Macrophage [3]): inactive
inhibition (Macrophage [4]): inactive
inhibition (Macrophage [5]): inactive

O=C(O)c1ccnc(CO)c1O
inhibition (Macrophage [3]): inactive
inhibition (Macrophage [4]): inactive
inhibition (Macrophage [5]): inactive
Activity [6]: Toxic
Activity [7]: Toxic
Activity [8]: Non-toxic

C[n+]1ccc(C(=O)O)c(O)c1.[Cl-]
inhibition (Macrophage [9]): Active
inhibition (Macrophage [10]): Active
Activity [11]: 7.98 ng/mL
Activity [12]: 7.56 ng/mL
Activity [13]: 7.32 ng/mL
Activity [14]: 7.34 ng/mL
Activity [15]: 5.4 ng/mL
Activity [16]: 4.43 ng/mL
Activity [17]: 1689 ng/mL
Activity [18]: 1654 ng/mL
Activity [19]: 1651 ng/mL
Activity [20]: 1738 ng/mL
Activity [21]: 1084 ng/mL
Activity [22]: 1069 ng/mL
inhibition (Macrophage [3]): Active
inhibition (Macrophage [4]): Active
inhibition (Macrophage [5]): Active
Activity [6]: Toxic
Activity [7]: Toxic
Activity [8]: Non-toxic
inhibition [23]: Active
inhibition (Mus musculus [24]): Active
inhibition in vivo at 400 mg/kg/day (Mus musculus [25]): 56%
Activity (CMT93 [26]): inactive
Activity (CMT93 [27]): inactive
Activity (CMT93 [28]): Active
Activity (CMT93 [29]): Active
Activity [1]: Active
Activity [30]: Active
inhibition (Macrophage [31]): Active
inhibition (Macrophage [32]): inactive
Activity (Macrophage [2]): Active
inhibition [33]: Active
inhibition [34]: Active
inhibition [35]: Active

Cc1nccc(C(=O)O)c1O
inhibition (Macrophage [3]): inactive
inhibition (Macrophage [4]): inactive
inhibition (Macrophage [5]): inactive
Activity [6]: Toxic
Activity [7]: Toxic
Activity [8]: Non-toxic
